# Hits are enriched below; roughly 2.3% of the tested compounds scored in any of these assays.
# LGR2 inh: inhibitors of bursicon-induced LGR2 CRE-luciferase signal, primary screen, cell-based, HEK293, CRE-luciferase reporter, bursicon stimulation | Drosophila bursicon receptor LGR2 (rickets) | bursicon-stimulated, 4 h | inhibition, % at 9.99 µM | 380,000 tested, 0.35% active;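 active = drop in luminescence signal, shown as inhibition above about 50% in the replicate tests, limit read from the data, passing the limit was not always enough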;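 also: agonist challenge used bursicon conditioned medium at about half maximal strength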
# FN deposition inh: inhibitors of fibronectin matrix deposition, primary screen, AH1F cells, Alexa488-fibronectin fluorescence, plate reader; AH1F fibroblasts, overnight; inhibition, % at 12.6 µM; 350,000 tested, 0.086% active; AID 743247, 2014;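 active = mean inhibition across replicates of 30% or more, regardless of how many single replicates reach that level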;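 also: positive control wells lacked labelled fibronectin entirely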
#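 Material – AH1F fibroblast monolayer, labelled fibronectin deposition · Reagent – labelled fibronectin 24 nM · Timing – 1 h adhesion, overnight exposure · Measured by – fluorescence at 485 nm excitation, 525 nm emission · Read-out – inhibition of fibronectin deposition signal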
# XiGFP reactiv: activators of inactive X chromosome reactivation, primary screen, imaging, XiGFP fibroblasts, GFP high-content imaging, set 2. XiGFP mouse fibroblasts, % GFP-positive cells imaging, 3 d; cells co-treated with 5-aza-dC sensitizer; scaled so ellipticine positive control = 100%. activation, % at 7.58 µM. 360,000 tested, 0.055% active;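 active = mean normalized replicate activation at least 10% and every replicate at or above 10%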;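 also: 0% = median of on-plate neutral control wells and 100% = ellipticine 6 µM median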
#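 Schedule: 3 d treatment, 15 min room-temperature fixation; system: 68-5-11 XiGFP fibroblast line; buffer or medium: DMEM plus 5-aza-dC sensitizer; control set: ellipticine 6 µM positive control; compound: one concentration, pinned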
# EWS-Fli inh: EWS/Fli-driven NR0B1 reporter inhibitors, primary screen, A673 cells, NR0B1 luciferase, luminescence, MLPCN library. viability-normalised. inhibition, % at 12.6 µM. 350,000 tested, 0.67% active;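 active = mean inhibition of at least 50% after viability correction, with every replicate also passing that limit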;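 also: firefly luciferase signal divided by Alamar Blue viability fluorescence both relative to DMSO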
# TROY NFkB inh: inhibitors of TROY-driven NF-kB signaling, primary screen, Q293 LMP1-TROYcd cells, NF-kB luciferase, uHTS; Q293 LMP1-TROYcd NF-kB luciferase reporter, 4 h; inhibition, % at 10 µM; 360,000 tested, 0.98% active; AID 1347056, 2019;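 active = compounds whose plate-normalised and pattern-corrected inhibition of the luciferase reporter signal at the single screening dose is 50% or more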
# TWEAK Fn14 block: inhibitors of TWEAK-Fn14 signaling, primary screen, luciferase reporter cells, uHTS; TWEAK-stimulated Fn14 reporter cells, luciferase luminescence, 8 h; inhibition, % at 10 µM; 360,000 tested, 2% active; AID 1159606, 2016; in the data active = inhibition above about 50%
# Starred values were filed as active, the others as inactive; ? = inconclusive; . = not tested or not shown.
SMILES,LGR2 inh,FN deposition inh,XiGFP reactiv,EWS-Fli inh,TROY NFkB inh,TWEAK Fn14 block
CC(C)CC#Cc1ccc2c(c1)O[C@@H](CN(C)Cc1ccc3c(c1)OCO3)[C@@H](C)CN([C@@H](C)CO)S2(=O)=O,-16,6,0,58*,.,.
CC(=O)N[C@@H]1C[C@@H]2O[C@@H](CO)CC[C@@H]2O[C@@H]1CCc1ccc(-c2ccc(F)cc2)cc1,.,.,.,-15,.,.
Cc1ccc2nc3cc([N+](=O)[O-])cc([N+](=O)[O-])c3cc2c1,?,-18,1,61*,52*,87*
CCCCC(=O)N/N=C/c1ccc(Sc2cccc3cccnc23)o1,.,.,.,.,-9,107*
COCC(=O)N1C[C@@H](C)[C@H](OC)CN(C)C(=O)c2cc(NC(=O)c3ccc(-c4ccccc4)cc3)ccc2OC[C@H]1C,5,-11,0,6,.,.
CCCc1ccc(C(C)NC(=O)c2cnccn2)cc1 (stereo unspecified),.,.,.,.,.,85*
COc1ccc(Cl)cc1-c1nc(-c2ccc(NC(=O)c3ccncc3)cc2)no1,.,-12,.,.,0,19
C[C@@H]1CCCCO[C@H](CN(C)CC2CC2)[C@H](C)CN([C@@H](C)CO)C(=O)c2cc(NC(=O)Nc3ccc(C(F)(F)F)cc3)ccc2O1,14,.,0,76*,.,.
COc1ccc(-c2noc(CCC(=O)O)n2)cc1,15,-4,0,.,4,17
N/C(=N\OC(=O)c1ccc(Cl)cc1)c1ccn[nH]1,?,.,0,-1,39,51*
COc1ccc(C=CC(=O)c2c(OC)cc(OC)c(OC)c2O)cc1,38,6,1,-6,17,68*
COCC(=O)N(Cc1ccccc1)c1ccccn1,.,1,.,.,6,-13
CO[C@H]1CN(C)C(=O)c2ccc(NS(C)(=O)=O)cc2OC[C@@H](C)N(CC2CCCCC2)C[C@@H]1C,-11,21,0,9,.,.
CN(C)CCC1(C2=CCCC2)CC/C(=C/c2ccc(Cl)cc2)C1=O (stereo unspecified),69*,18,0,-2,8,-3
Cc1cc(-c2ccc(C)c(S(=O)(=O)N3CC(=O)Nc4ccccc43)c2)on1,-16,-2,0,-3,-14,92*
CN(C)c1ccc(/C=C/C(=O)c2ccccc2O)cc1,-2,2,1,-13,50*,58*
CCCC#Cc1cnc2c(c1)C(=O)N([C@@H](C)CO)C[C@@H](C)[C@@H](CN(C)C(=O)Nc1cccc(F)c1)O2,11,-8,0,1,.,.
O=c1[nH]c(CN2CCN(c3ccc(O)cc3)CC2)nc2scc(-c3ccc(Cl)cc3)c12,-15,10,2,60*,22,9
Cc1ccc(C)c(Cn2nc(-c3ccccc3)ccc2=O)c1,-6,5,0,25,56*,-18
Cc1c(-c2cccc(Cl)c2)nc2ccccc2c1C(=O)OCC(=O)Nc1ccc2c(c1)OCO2,-15,-2,0,.,27,52*
CCCC(=O)Nc1ccc(C(=O)O)cc1NC(=O)CCC,.,-8,.,.,-14,103*
Cc1noc(C)c1NC(=O)Nc1ccc2c(c1)CC(=O)N([C@@H](C)CO)C[C@@H](C)[C@@H](CN(C)Cc1ccc(C(F)(F)F)cc1)O2,-20,8,0,7,.,.
Cc1csc(NC(=O)c2cnc3ccccc3n2)n1,58*,-1,0,58*,25,52*
CO[C@H]1CC[C@H]2CCN(C)C(=O)C[C@@H](c3ccccc3)CN(C)C(=O)c3cc(C#N)ccc3OC[C@@H]1O2,0,-6,0,4,.,.
COc1ccc(-c2cn3c4c(sc3n2)CCCC4)cc1,.,0,.,.,23,73*
SMILES,LGR2 inh,FN deposition inh,XiGFP reactiv,EWS-Fli inh,TROY NFkB inh,TWEAK Fn14 block
CCCSc1cc(NCCOC(=O)CCC)c([N+](=O)[O-])c2nonc12,6,8,2,.,19,21
CC(Nc1c([N+](=O)[O-])c(=O)oc2ccccc12)C(Cl)c1ccccc1 (stereo unspecified),16,.,.,.,3,50*
Cc1ccn2cc(-c3ccc(NC(=O)c4ccco4)cc3)nc2c1,-44,32*,0,.,-42,-38
COCCNC(=O)C[C@@H]1CC[C@@H](NS(=O)(=O)c2ccc(C)cc2)[C@@H](CO)O1,6,-5,1,8,.,.
Cc1noc(C)c1NC(=O)Nc1ccc2c(c1)CC(=O)N([C@H](C)CO)C[C@H](C)[C@@H](CN(C)C(=O)Nc1cccc3ccccc13)O2,6,.,3,-8,.,.
COc1cccc(N2CCN(c3ncnc4c3[nH]c3ccc(F)cc34)CC2C)c1 (stereo unspecified),.,.,.,.,86*,104*
Cc1cccc(C)c1N=C1NN=C(c2ccccc2F)CS1,-25,15,0,.,-25,11
C[C@H]1CN([C@@H](C)CO)C(=O)c2cc(C#CC3CC3)cnc2O[C@@H]1CN(C)S(C)(=O)=O,-1,-21,0,-8,.,.
CCS(=O)(=O)N1CC(=O)N2[C@H](C1)[C@H](c1ccc(C#Cc3cccc(F)c3)cc1)[C@@H]2CO,.,.,0,.,.,.
COc1cc(CNc2ccc3c(c2)CCC3)cc(OC)c1O,19,5,.,.,10,37
O=C(NC(=S)Nc1cccc(S(=O)(=O)NC2=NCCC2)c1)c1cc(-c2ccco2)nc2ccccc12,1,6,0,57*,-6,9
CC(C)c1ccc(NC(=O)c2ccc(-c3ccnn3C)c3ccoc23)cc1,.,.,.,.,33,79*
C[C@@H]1CN([C@H](C)CO)C(=O)c2cc(NC(=O)Nc3ccc(C(F)(F)F)cc3)ccc2O[C@@H](C)CCCCO[C@@H]1CN(C)Cc1ccc(Cl)c(Cl)c1,-7,.,0,5,.,.
Cc1onc(-c2ccccc2)c1C(=O)OCC(=O)Nc1ccc2c(c1)OCO2,.,3,.,.,-4,4
CCCC(=O)Nc1ccc2c(c1)C(=O)N(C)[C@H]1CC[C@@H](CC(=O)N3CCCCC3)O[C@H]1CO2,1,3,0,4,.,.
O=C(Nc1ccc2c(c1)OCCO2)C(c1ccnc2ccccc12)N1CCN(c2ccc(C(F)(F)F)cn2)CC1 (stereo unspecified),-2,3,1,23,69*,89*
CC(C)NC(=O)N(C)C[C@H]1OCCCC[C@H](C)Oc2ccc(NC(=O)Nc3cccc4ccccc34)cc2C(=O)N([C@H](C)CO)C[C@H]1C,10,1,0,.,.,.
O=C(COC(=O)c1ccccc1-n1cnnn1)c1ccccc1,1,15,0,-32,36,30
